Only some compounds are listed: those with a hit (about 3% of all), similar ones and a draw of the others.
PGC1a acetyl inh = modulators of PGC1a acetylation. inhibition, % at 15.6 µM. AID 651687. U2OS PGC1a acetylation, AlphaScreen anti-acetyl-lysine; with virally co-expressed GCN5 acetyltransferase. actives 0.17% (n = 350,000);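 active means every replicate shows inhibition of at least 40%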
S100A4 MyoIIA = blocks human S100A4 binding to myosin IIA peptide. P26447. S100A4/TAMRA-MyoIIA peptide fluorescence polarization. inhibition, % at 10.7 µM. actives 0.14% (n = 360,000);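 active means mean inhibition of at least 70% across replicates, with every replicate also reaching that level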
Target sequence (P26447 whole entry, looked up): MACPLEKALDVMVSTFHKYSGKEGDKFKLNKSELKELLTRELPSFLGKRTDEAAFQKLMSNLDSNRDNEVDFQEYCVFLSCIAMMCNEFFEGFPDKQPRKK
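Material: S100A4 monomer protein / Buffer or medium: 50 mM HEPES pH 7.2, 10 mM CaCl2, 100 mM KCl / Times: 5 min incubation before reading / Benchmarks: neutral control DMSO, positive control TFP / Reagent: labelled myosin peptide probe, 5 nM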
SIRT5 inh = sirtuin-5 (human) deacylase inhibition | Q9NXA8 | Purified SirT5, succinyl-peptide AMC, trypsin-coupled fluorescence | inhibition, % at 15 µM | actives 1.1% (n = 330,000) | AID 652115; in the data active means inhibition above about 15%
Target sequence (Q9NXA8 whole entry, looked up): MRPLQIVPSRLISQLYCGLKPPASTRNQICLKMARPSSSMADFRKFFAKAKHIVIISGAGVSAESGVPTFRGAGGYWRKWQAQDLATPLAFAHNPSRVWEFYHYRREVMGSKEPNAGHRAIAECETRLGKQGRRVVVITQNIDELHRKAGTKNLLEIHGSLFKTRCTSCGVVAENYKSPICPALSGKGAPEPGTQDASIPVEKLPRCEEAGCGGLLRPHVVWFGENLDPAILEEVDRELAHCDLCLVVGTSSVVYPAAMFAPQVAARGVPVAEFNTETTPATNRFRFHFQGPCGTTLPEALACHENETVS
Statin myotox sup = suppression of simvastatin myotoxicity; C2C12 myotubes + simvastatin, ATP luminescence, 48 h; scaled: DMSO 0, geranylgeraniol control 100; rescue of ATP level, % at 7.49 µM; actives 0.78% (n = 330,000);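 active means mean ATP rescue above about 67%, or every replicate alone reaching that limit, limit read from the data, passing the limit was not always enough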;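 further: myotubes were challenged with 10 µM simvastatin during compound exposure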
Cneo AK release = causes C. neoformans cell lysis; actives 0.2% (n = 360,000); lysis activity, % at 15 µM; adenylate kinase release luminescence, 4 h; normalised: neutral wells 0, clomiphene wells 100; AID 651654;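 active means mean lysis activity across replicates of at least 80%, whatever share of replicates individually reach that level; inactive means mean lysis activity below 80%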
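Signal: Adenylate kinase release luminescence | Assay system: Log-phase Cryptococcus neoformans yeast cells | Input: Cells at 5 × 10^6 per mL | Buffer or medium: Fresh YPD growth medium | Compound: Single dose | Schedule: Static 4 h at 37 °C with compound, 1 h detection | Controls: Clomiphene | Read-out: Luminescence rise reflecting yeast cell lysis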
rRNA inh HTS = inhibitors of bacterial rRNA selective over humanized ribosomes | E. coli WT GFP vs humanized-ribosome RFP mutants, fluorescence, 24 h; stronger effect = lower value; DMSO median 0, no signal -100 | GFP signal change (wild-type ribosome), % (no concentration beside the values) | actives 1.6% (n = 350,000);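 active means significant combined selectivity score with lowered wild-type GFP, culture density cut under 30%, mutant RFP and density less affected; inactive means any of these conditions unmet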
Hits are given with their value; n = inactive; x = not tested or not shown.

SMILES	PGC1a acetyl inh	S100A4 MyoIIA	SIRT5 inh	Statin myotox sup	Cneo AK release	rRNA inh HTS
N#Cc1nc(-c2ccco2)oc1N1CCCC1	n	x	x	112	x	x
COc1cc(Br)cc(CN2CCN(C/C=C/c3ccccc3)CC2)c1O	n	n	n	n	n	-34
C[C@H](CO)N1C[C@H](C)[C@@H](CN(C)S(=O)(=O)c2cn(C)cn2)Oc2ccc(NC(=O)C3CC3)cc2C1=O	n	n	n	n	n	n
Cc1noc(C)c1NC(=O)N(C)C[C@@H]1Oc2c(NC(=O)C3CC3)cccc2C(=O)N([C@@H](C)CO)C[C@@H]1C	n	n	n	n	n	n
CO[C@@H](CN(C)Cc1cc(F)ccc1F)[C@@H](C)CN(C(=O)Nc1ccc(C(F)(F)F)cc1)[C@@H](C)CO	n	n	n	n	n	x
CCN(Cc1ccccc1)C(=O)c1cc(-c2ccc(OC)c(OC)c2)nc2ccccc12	n	n	n	n	n	n
CCc1ccc(C(C)NC(=S)NCc2ccc(F)cc2)cc1 (stereo not drawn)	n	n	n	n	115.0	n
C[C@H](CO)N1C[C@H](C)[C@H](CN(C)Cc2ccc(Oc3ccccc3)cc2)Oc2ccc(NS(=O)(=O)c3ccc(Cl)cc3)cc2C1=O	n	n	n	n	n	n
Cc1ccc2[nH]c(=O)c(CN(CCCN(C)C)C(=S)NCCc3ccccc3)cc2c1	n	n	n	x	x	-36
COc1ccc(CCNC(=O)c2ccc(CSc3ccccc3)o2)cc1	n	n	n	x	x	-37.3
CC(=O)N(C)C[C@H]1Oc2cc(C#Cc3ccc(F)cc3)ccc2S(=O)(=O)N([C@H](C)CO)C[C@@H]1C	n	n	n	n	110	n
COc1ccc(NC(=O)CCN2C(=O)C3C4C=CC(C4)C3C2=O)cc1 (stereo not drawn)	n	n	n	n	n	n
CC(C)OC(=O)c1cccc(C(=O)O)n1	n	n	18.7	x	n	n
O=C(NCC[C@@H]1CC[C@@H](NC(=O)c2ccc3c(c2)OCO3)[C@@H](CO)O1)Nc1cc(F)ccc1F	n	n	n	n	n	n
CNC[C@@H]1Oc2cc(-c3ccncc3)ccc2S(=O)(=O)N([C@H](C)CO)C[C@H]1C	n	n	n	n	n	n
CC(NC(=O)COC(=O)C1CCN(c2ccc(C(F)(F)F)cn2)CC1)c1ccc(Br)cc1 (stereo not drawn)	n	n	n	x	n	-24.4
CCC(=O)N1CC[C@@H]2[C@H]1c1cc(C#Cc3ccccc3)ccc1N[C@@H]2CO	n	n	n	n	n	n
COc1ccc(C#Cc2ccc([C@@H]3[C@H](CO)N4CCCCN(C(=O)Nc5ccc(F)cc5)C[C@@H]34)cc2)cc1	n	n	n	x	n	n
O=C(C[C@H]1CC[C@H]2[C@@H](COC[C@H](O)CN2Cc2cccc(C(F)(F)F)c2)O1)NCc1ccncc1	n	n	17	n	n	n
O=[N+]([O-])c1ccccc1/C=N/Nc1nccnc1Cl	n	x	x	112	n	x
C[C@H]1CN([C@@H](C)CO)C(=O)c2cc(NC(=O)c3ccncc3)ccc2O[C@@H]1CN(C)C(=O)Nc1cccc2ccccc12	n	n	n	n	n	n
COc1ccccc1NC(=O)N1C[C@@H]2[C@H](c3ccccc31)[C@H](CO)N2C(=O)C1CC1	n	n	n	n	n	x
CC1CN(C(=O)/C(C#N)=C2\N=C(NC(=O)c3ccccc3Cl)c3ccccc32)CC(C)O1 (stereo not drawn)	x	n	21	x	x	n
CN(C)c1ccc(C(=S)NC2CCCCC2)cc1	x	n	n	x	x	n
C[C@@H]1CCCCO[C@@H](CN(C)Cc2ccccc2)[C@@H](C)CN([C@@H](C)CO)C(=O)c2cc(NC(=O)C3CCCCC3)ccc2O1	n	n	n	x	n	n
c1csc(CNc2ncnc3ccc(-c4ccoc4)cc23)c1	50.4	n	x	n	n	n

Compound activity: PubChem BioAssay, Broad Institute
